Experimental findings from ChEMBL document CHEMBL4138161, “Discovery of simplified sampangine derivatives as novel fungal biofilm inhibitors” (Eur J Med Chem, 2018) are described below.

The test system of assay [1] is Candida albicans. Briefly: Antibiofilm activity against Candida albicans SC5314 assessed down regulation of ECE1 gene at 0.4 ug/ml after 1 hr by qRT-PCR analysis. It counts as functional, organism-based. The method in brief: (§1)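 Biofilm grown in dishes with 0.4 µg/mL compound or DMSO control for 1 h; total RNA isolated and transcripts quantified by real-time RT-PCR. Normalized to 18S rRNA, expressed as fold change vs untreated SC5314. Mean ± SD of three independent experiments.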

For assay [2], the system named is Candida albicans. Briefly: Antibiofilm activity against Candida albicans SC5314 assessed as disruption of biofilm formation at 12.8 ug/ml. It counts as functional, organism-based.
Assay [3] has as its system Candida albicans. Briefly: Antibiofilm activity against Candida albicans SC5314 assessed inhibition of cellular surface hydrophobicity at 0.2 to 1.6 ug/ml incubated for 24 hrs. It counts as functional, organism-based. The method in brief: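 Biofilms treated with compound for 24 h were detached and resuspended in PBS to OD600 1.0. Suspension was vortexed with octane (4:1 by volume) for 3 min, then left 3 min at room temperature to separate. Aqueous-phase OD600 was compared with a no-octane control as (control − overlay)/control × 100%. Three replicates per group across three independent experiments.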

The test system of assay [4] is Candida albicans. As to the kind of experiment: Antibiofilm activity against Candida albicans SC5314 cultured in SLAD media assessed inhibition of yeast-to-hypha morphological transition after 3 hrs. It counts as functional, organism-based. The method in brief: (§2)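 Hyphal induction in Lee's (pH 6.8), Spider, SLAD or RPMI 1640 medium with compound; morphology assessed by microscopy.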

In assay [5] the test system is Candida albicans. As to the kind of experiment: Antibiofilm activity against Candida albicans SC5314 assessed down regulation of RAS1 gene at 0.4 ug/ml after 1 hr by qRT-PCR analysis. Type of assay: functional, organism-based. In a few lines:
as §1

For the next assay, the system named is Staphylococcus aureus. As to the kind of experiment: Antibacterial activity against Staphylococcus aureus NRS271 after 24 hrs. It counts as functional. The following applies: NRS271, 24 h.
The test system of assay [6] is Candida albicans. As to the kind of experiment: Antifungal activity against fluconazole-resistant Candida albicans clinical isolate 032 after 24 hrs by spectrophotometric analysis. Conditions: isolate 032, 24 h. It counts as functional. In a few lines: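 Broth microdilution (MIC80) against fluconazole-resistant clinical C. albicans isolates from a Shanghai hospital. Strains were grown in YPD at 30 ℃. Compounds came from 6.4 mg/mL DMSO stocks and were tested over a concentration series on 5×10^3 CFU/mL inoculum in RPMI 1640 at 35 ℃ for 24 h. OD600 was read; MIC80 is the lowest concentration giving 80% growth inhibition. Done in triplicate.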

For assay [7], the system named is Candida albicans. As to the kind of experiment: Antibiofilm activity against Candida albicans SC5314 assessed down regulation of HWP1 gene at 0.4 ug/ml after 1 hr by qRT-PCR analysis. It counts as functional, organism-based. The method in brief: as §1
In the next assay the test system is Trichophyton rubrum. Briefly: Antifungal activity against Trichophyton rubrum Cmccftla after 24 hrs by spectrophotometric analysis. It counts as functional. The method in brief:
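Broth microdilution in RPMI 1640, inoculum 5×10^3 CFU/mL, compounds from 6.4 mg/mL DMSO stocks, 35 ℃ for 24 h. Growth read as OD600; MIC80 taken as lowest concentration giving 80% growth inhibition. Triplicate.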

The test system of assay [8] is Candida albicans. Briefly: Antibiofilm activity against Candida albicans SC5314 cultured in Spider media assessed inhibition of yeast-to-hypha morphological transition after 3 hrs. Type of assay: functional, organism-based. In a few lines: as §2
The subject of assay [9] is Candida albicans. Briefly: Antibiofilm activity against Candida albicans SC5314 cultured in YPD media containing 10% FBS assessed inhibition of yeast-to-hypha morphological transition after 3 hrs. Type of assay: functional, organism-based. In a few lines: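 Yeast-to-hypha transition in YPD with 10% (v/v) FBS across compound concentrations; cell morphology photographed after 3 h at 37°C.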

In assay [10] the test system is Candida albicans. Briefly: Antibiofilm activity against Candida albicans SC5314 assessed as disruption of biofilm formation at 6.4 ug/ml. Type of assay: functional, organism-based.

Each structure is given as a SMILES string. In brackets after ≈: the same amount, converted by molar mass. Activity calls are given as the source filed them. The rule behind the calls is not given here. Bounds are passed on as bounds.

On to `CCCc1ccnc2c1C(=O)c1sc([N+](=O)[O-])cc1C2=O`, for which the outcome in the assay on Candida albicans [1], in the assay on Candida albicans [2], in the assay on Candida albicans [3], with Candida albicans [5] and in the assay on Candida albicans [7] was Active. In addition, the Activity entry with Candida albicans [4], in the assay on Candida albicans [8] and in the assay with Candida albicans [9] was “Dose-dependent effect” throughout. The MIC80 was over 128 µg/mL against Staphylococcus aureus, 1 µg/mL (≈ 3.31 µM) against Candida albicans [6] and 2 µg/mL (≈ 6.62 µM) against Trichophyton rubrum.

Regarding `CCc1ccnc2c1C(=O)c1sc([N+](=O)[O-])cc1C2=O`, the result with Candida albicans [1], in the assay with Candida albicans [10], with Candida albicans [3], with Candida albicans [5] and in the assay with Candida albicans [7] was Active. In addition, the Activity entry in the assay with Candida albicans [4], with Candida albicans [8] and in the assay with Candida albicans [9] was “Dose-dependent effect” in each case. For the same compound, the results for the MIC80 in the assay with Staphylococcus aureus, in the assay on Candida albicans [6] and against Trichophyton rubrum were over 128 µg/mL, 0.5 µg/mL (≈ 1.73 µM) and 0.5 µg/mL (≈ 1.73 µM), respectively.
